# Shown is part of a subset that was picked to be rich in hits.
# H69AR growth 86K = growth inhibitors of human H69AR lung tumor cells. 85,000 compounds, 6% hits. viability, % at 10 µM. H69AR lung tumor viability, ATP luminescence, 72 h; hits give low values;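 active = viability at or below 40%; inactive = viability above 40%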;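 note: multidrug resistant small cell line overexpressing MRP-1 efflux transporter; 100% = mean luminescence of untreated control wells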
# Fibroblast inh = blocks proliferation of human lung fibroblasts; LL 47 human lung fibroblast viability, ATP luminescence; hits give low values; viability, % at 10 µM; 85,000 compounds, 1.1% hits;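 active = viability at or below 50% in the single dose screen; inactive = viability above 50%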;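 note: compound exposure lasted 72 h before the ATP readout; 100% = median luminescence of untreated cell-only wells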
#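 Signal: luminescent ATP detection, CellTiter-Glo; assay system: LL 47 human lung fibroblasts; input: 1,150 cells/well; incubation: overnight cell rest, 72 h compound treatment at 37 °C; measure: % viability versus median cells-only luminescence; medium: IMEM growth medium with 15% fetal bovine serum; dosing: compound addition at 0.1% DMSO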
# HUVEC prolif 384 = human endothelial cell proliferation inhibition. AID 648. 86,000 compounds, 1.1% hits. viability, % at 10 µM (by protocol). HUVEC proliferation, CellTiter-Glo luminescence, 72 h; hits give low values;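 active = viability at or below 30%; inactive = viability above 30%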;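 note: 100% = median luminescence of DMSO-only cell control wells on each plate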
# PTEN del growth = PTEN-deleted cell growth suppression | HCT116 PTEN-null viability, CellTiter-Glo, 60 h; hits give low values | viability, % at 10 µM | 140,000 compounds, 1.2% hits | AID 827;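 active = viability at or below a set limit, 4 SD under the median of all tested compounds, cut at about 3.7% in these data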;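 note: PTEN knockout HCT116 line with beta catenin targeted HCT116 as companion control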
# HCT116 bCat-KO = beta-catenin-lacking colon tumor cell growth suppression | HCT116 beta-catenin knockout viability, CellTiter-Glo, 60 h; hits give low values | viability, % at 10 µM | 140,000 compounds, 1.5% hits;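 active = viability at or under a set limit, the compound median less 4 SD, cut at about 6% in these data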;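 note: 0% = Hyamine 1622 control at 20 µM and 100% = untreated cell control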
# Numbers without * were called inactive; . = not tested or not shown.
SMILES,H69AR growth 86K,Fibroblast inh,HUVEC prolif 384,PTEN del growth,HCT116 bCat-KO
CCOC(=O)c1c(NC(=O)CSc2n[nH]c(-c3ccco3)n2)sc(C)c1C,79.8,95.9,88.8,97.3,87.2
COc1ccc2cc(C(c3nnnn3C3CCCC3)N3CCCCCC3)c3nnnn3c2c1 (stereo unspecified),40.1,94.5,43.4,2.3*,9.3
COc1ccc(N/N=C(\C#N)C(N)=O)cc1,.,.,.,98.9,96.0
CCOC(=O)c1cnn(-c2nc(C)nc3sc4c(c23)CCC4)c1N,105.6,81.4,68.0,.,.
O=c1cc(Nc2ccc3c(c2)OCCO3)[nH]c(=O)n1Cc1ccc(F)cc1,96.3,93.6,85.3,85.9,90.6
O=C1S/C(=C/c2ccc(N3CCOCC3)o2)C(=O)N1Cc1ccc(F)cc1,25.6*,66.7,70.8,101.9,96.2
Cc1sc2nc3ccc(NCc4ccco4)nn3c(=O)c2c1C,.,.,.,17.7,27.0
COc1cccc(-c2nc(N3CCCCC3C)c3ccccc3n2)c1O (stereo unspecified),37.9*,81.1,47.4,84.2,80.8
Cc1ccc(Nc2cc(C)nn2-c2nc(C)cc(=O)[nH]2)cc1,1.4*,4.5*,29.8*,1.5*,2.0*
CC1(C)CC(O)C(C(O)c2cccc([N+](=O)[O-])c2)C(C)(C)N1 (stereo unspecified),.,.,.,97.0,95.0
Cc1ccc(O)c(-c2cc(-c3cccc(F)c3)n[nH]2)c1,0.6*,81.9,27.8*,46.5,39.6
CC(C)(C)n1cnc2cc(NS(=O)(=O)c3ccccc3)ccc21,98.0,39.3*,99.7,89.8,85.9
CC(C)c1nc(SCC(=O)N2CCCC2)c2ccccc2n1,29.0*,81.9,84.5,75.1,72.0
COC(=O)CNC(=O)/C=C/c1ccc(OC)cc1,.,.,.,97.1,97.7
OC1(c2cccc(C(F)(F)F)c2)CCN(c2ncnc3c2[nH]c2ccccc23)CC1,19.5*,81.5,46.0,1.3*,1.2*
COc1ccc2c(c1)c(=O)oc1cc(OCC(=O)NC3CC3)ccc12,35.5*,75.0,91.1,47.8,3.8*
CCn1c(COc2ccccc2Cl)nnc1SCC(=O)Nc1ncccc1C,.,.,.,74.2,83.5
COc1ccc(C(NC(=O)C2CCCCC2)c2c(O)ccc3ccccc23)cc1 (stereo unspecified),.,.,.,52.9,63.5
COc1ccc(C(c2nnnn2C2CCCC2)N2CCC(C)CC2)c(OC)c1 (stereo unspecified),62.3,92.8,100.9,64.2,64.2
N#Cc1ccc(C2=NC(C(F)(F)F)(C(F)(F)F)c3c(n(Cc4ccco4)c(=O)[nH]c3=O)N2)cc1,34.9*,75.0,58.4,56.9,70.6
O=C(O)CCCCCn1c(O)c(C=C2N=c3ccccc3=N2)sc1=S,.,.,.,64.9,55.2
Cc1ccc(N2C(N)=C(C#N)C(c3cccnc3)C3=C2CC(C)(C)CC3=O)cc1 (stereo unspecified),23.5*,78.7,87.0,90.7,87.4
O=c1[nH]c(=O)n(Cc2ccco2)c2c1C(C(F)(F)F)(C(F)(F)F)N=C(C1CCCCC1)N2,85.8,93.3,82.8,90.2,87.8
O=C(NNC(=S)NC(=O)c1ccccc1[N+](=O)[O-])c1ccccc1,25.4*,91.6,72.9,67.5,58.2
NS(=O)(=O)c1ccc(CCNC(=O)Nc2ccc(Cl)c(Cl)c2)cc1,19.4*,108.6,67.9,66.4,72.2
SMILES,H69AR growth 86K,Fibroblast inh,HUVEC prolif 384,PTEN del growth,HCT116 bCat-KO
O=C(CSc1n[nH]c(-c2ccccc2O)n1)N1CCCc2ccccc21,25.1*,99.9,52.9,38.7,35.6
CC(C)CN1C(=S)SC(C)(C)C1n1oc(=O)n(-c2ccccc2)c1=O (stereo unspecified),.,.,.,53.4,47.3
COc1cc(C(=O)NCCOc2cccc(C)c2)c(Br)c(OC)c1OC,.,.,.,94.9,88.8
CC(=O)C(Sc1ncnc2c1nnn2-c1ccc(F)cc1)C(=O)N(C)C (stereo unspecified),11.6*,107.0,88.7,98.6,98.6
Cc1ccc(C2=NN(CCC(=O)NCc3ccc4c(c3)OCO4)C(=O)CC2)cc1,.,.,.,84.2,79.4
CC(=O)c1ccc(NC2=C(N3CCOCC3)C(=O)c3ccccc3C2=O)cc1,.,.,.,37.9,48.7
O=C(Nc1ccc2oc(-c3ccccc3)nc2c1)c1ccco1,.,.,.,102.0,98.9
COc1cc(CNc2cccc(C(=O)O)c2)cc(Br)c1OCC(=O)NC(C)(C)C,.,.,.,94.0,92.2
Cc1ccc(-c2nn(CC(=O)Nc3ccc4c(c3)nc3n4CCOC3)c(=O)c3ccccc23)cc1,88.7,95.7,49.8,79.1,93.3
N=c1n(CCN2CCCCC2)c2ccccc2n1CC(O)c1cccc(Br)c1 (stereo unspecified),22.3*,46.4*,64.7,11.0,12.3
CCOC(=O)N1CCN(C(=O)c2ccc(NS(C)(=O)=O)cc2)CC1,96.6,104.1,98.1,87.2,78.7
NC(=S)Nc1ccc(Oc2ccc(NC(N)=S)cc2)cc1,.,.,.,81.1,78.1
CC(=O)Nc1cccc(NC(C)=C(C#N)C#N)c1,.,.,.,102.0,93.5
Cc1nc2ccccn2c1C(=O)NNS(=O)(=O)c1ccc(C(C)(C)C)cc1,.,.,.,66.7,51.5
COc1ccc(S(=O)(=O)NCC(=O)N(CC(=O)NCC2CCCO2)c2cc(C)ccc2C)cc1 (stereo unspecified),36.7*,95.3,104.7,120.1,103.9
CC1CCCN(S(=O)(=O)c2ccc(S(=O)(=O)N3CCCN(Cc4ccccc4)C3)cc2)C1 (stereo unspecified),31.4*,85.1,41.3,.,.
CN1/C(=C/C(=O)c2nc(S(C)(=O)=O)ncc2Cl)C(C)(C)c2ccccc21,0.6*,18.5*,24.3,2.6*,2.0*
Cc1cc(NC(=O)CSc2nnc(-c3ccc4c(c3)OCCO4)o2)no1,2.4*,97.7,98.8,99.0,91.8
CC1(C)Cc2c(c(N3CCOCC3)nc3sc4c(NCc5ccco5)nnnc4c23)CS1,37.0*,84.4,87.2,47.8,48.0
Cc1cc(N)n2ncc(-c3cccc(Br)c3)c2n1,26.4*,65.9,46.3,80.0,70.7
COc1ccc(C(C[N+](=O)[O-])C2(c3ccc(OC)c(OC)c3)C(=O)c3ccccc3C2=O)cc1 (stereo unspecified),.,.,.,2.1*,2.5*
Cc1ccc2cccc(NC(=S)NC(=O)c3ccn(C)n3)c2n1,62.8,88.4,82.5,58.3,53.8
CCN(CC)CCCN(C(=O)c1cccs1)c1nc(-c2ccc(OC)cc2)cs1,29.2*,69.2,14.9*,29.9,29.8
CCOC(=O)C1=C(C)NC2=C(C(=O)CC(c3cccs3)C2)C1c1cccs1 (stereo unspecified),15.0*,57.5,41.5,17.6,18.4
Cc1ccc(/C(O)=C2\C(=O)C(=O)N(Cc3cccnc3)C2c2ccccc2[N+](=O)[O-])cc1 (stereo unspecified),.,.,.,93.4,85.1
Cc1ccc2c(c1)c1ncnc(N3CCOCC3)c1n2C,45.8,93.3,84.7,66.1,61.7
C=C(C(=O)c1ccccc1)C(C)CC(=O)c1ccccc1 (stereo unspecified),.,.,.,1.5*,2.1*
CN(C)CCCN(C(=O)CCc1ccccc1)c1nc2ccc(Cl)cc2s1,.,.,.,1.7*,1.5*

# Compound activity (PubChem)
